PKD1 kinase inh: PKD1 (human) kinase inhibition; 0.056% of 200,000 active; PKD1 kinase fluorescence polarization assay; inhibition, % (test concentration not listed); AID 797; Q15139; in the data active = inhibition above about 50%
m-calpain inh: blocks pig calpain II enzyme activity | 0.37% of 220,000 active | purified calpain II, fluorogenic peptide substrate, 30 min | AID 1236 | inhibition, % at 16 µM;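 active = inhibition above about 50%, limit read from the data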
ROMK primary: human ROMK K+ channel modulation, primary screen | Tet-inducible ROMK, thallium flux fluorescence; actives lie on both sides | AID 1918 | 2% of 130,000 active | B-score at 10 µM | P48048;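 active = signal ratio slope over the read window, or its plate-corrected B-score, at least 3 SD from the plate mean, either direction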;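 note: B-score of the F/F0 ratio slope over 7 to 12 s after thallium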
Target sequence (P48048 whole entry, looked up): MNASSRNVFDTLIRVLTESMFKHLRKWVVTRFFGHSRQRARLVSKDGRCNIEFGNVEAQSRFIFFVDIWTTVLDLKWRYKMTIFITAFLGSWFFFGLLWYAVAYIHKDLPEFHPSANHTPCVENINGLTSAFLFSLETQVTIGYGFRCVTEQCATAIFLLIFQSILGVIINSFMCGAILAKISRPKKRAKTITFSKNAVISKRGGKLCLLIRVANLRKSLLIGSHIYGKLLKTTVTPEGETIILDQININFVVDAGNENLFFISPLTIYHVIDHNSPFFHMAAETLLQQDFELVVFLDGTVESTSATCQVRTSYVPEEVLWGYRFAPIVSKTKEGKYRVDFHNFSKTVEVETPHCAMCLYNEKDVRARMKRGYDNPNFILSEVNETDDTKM
Cl transport mod: modulators of human KCC2 chloride dependent transport. KCC2 cells, thallium flux FluoZin-2 fluorescence. AID 1456. 2.2% of 190,000 active. B-score of Tl+ flux slope (higher = more flux/activation; lower = inhibition) at 10 µM. Q9H2X9;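 active = thallium flux slope and its plate-corrected score both differing from the plate sample mean at a set confidence after two filtering rounds, in either direction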;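 note: slope of fluorescence scaled to starting intensity during 10 to 20 s after thallium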
Arbovirus inh: arbovirus infection inhibition | 0.37% of 200,000 active | inhibition, % at 10 µM | arbovirus infection cell-based antiviral screen; in the data active = inhibition above about 30%
Mdm2 ligase inh: Mdm2 E3 ligase (human) inhibition. cell-based MDM2 ubiquitination luciferase reporter, 2 h; 0 = plate control, 100 = twice control, blank-subtracted. signal enhancement, % at 5 µM. 0.11% of 210,000 active;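 active = signal enhancement of 30% or more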;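 note: luminescence tracks abundance of the self-degrading MDM2-luciferase fusion protein; higher signal means inhibition of MDM2 E3 ligase activity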
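test system = mammalian cells stably expressing self-ubiquitinating, self-degrading MDM2 E3–luciferase fusion | quantity = 2000 cells/well | incubation = cell settling 4 h, compound treatment 2 h, both 37 °C | signal = luminescence with SteadyLite reagent, 15 min at room temperature | evaluation = % enhancement relative to plate controls after blank subtraction | benchmarks = plate controls and plate blanks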
KCC2 secondary: KCC2 (human) modulation, secondary assay; shares compounds with Cl transport mod; HEK293-KCC2, thallium flux, FluoZin2 fluorescence; hits give high values; normalised thallium flux (F/F0 slope) at 10 µM; 15% of 3,700 active; AID 1713;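 active = thallium flux slope above the same plate's solvent-only control mean plus 3 SD; inconclusive = the two replicate wells disagree; inactive = no significant difference from solvent-only control wells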
KCC2 bumet counter: thallium flux persisting under bumetanide in KCC2 cells, counter-screen secondary assay | shares compounds with Cl transport mod | 49% of 3,700 active | HEK293-KCC2 + bumetanide/ouabain, thallium flux FluoZin2; hits give high values | normalized thallium flux at 10 µM;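 active = thallium entry rate above the same plate's blocked-transporter control wells by more than 3 SD; inconclusive = the two repeat wells disagree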;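 note: raw slope of fluorescence over initial fluorescence between 10 and 20 s after thallium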
KCC2 sec2: KCC2 (human) modulation, second secondary assay. 23% of 3,700 active. normalized thallium flux at 10 µM. shares compounds with Cl transport mod. HEK293-KCC2, thallium flux FluoZin2 fluorescence; actives lie on both sides; F/F0 rise rate, 10–20 s post-thallium. AID 1715;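 active = thallium flux slope more than 3 SD above or below the plate's solvent-only control mean, mostly below; inconclusive = the two repeat wells disagreed; inactive = no significant shift from solvent-only controls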;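 note: raw slope with 0.1% DMSO as baseline and bumetanide as block control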
HEK counter1: counter-screen for KCC2 modulators: effect in parental HEK293 cells; 46% of 3,700 active; thallium flux FluoZin2, ouabain; baseline-ratio fluorescence slope, 10–20 s after thallium; thallium flux rate (normalised fluorescence) at 10 µM; shares compounds with Cl transport mod;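 active = thallium flux rate significantly above the same plate's solvent-only control wells, beyond their mean plus 3 SD; inconclusive = the two replicate wells gave conflicting results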
KCC2 retest ouab: confirmation of human KCC2 modulators with ouabain. shares compounds with Cl transport mod. 48% of 3,700 active. raw Tl+ flux slope (below DMSO = inhibition, above = activation) at 10 µM. HEK293-KCC2, thallium flux FluoZin2 fluorescence; bidirectional: low = inhibitor, high = activator;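 active = thallium flux slope beyond 3 SD from same-plate DMSO control mean in most replicates, usually higher, sometimes lower; inconclusive = repeat tests gave conflicting results; inactive = no significant difference from controls in most replicates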;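 note: slope of initial-normalized fluorescence between seconds 10 and 20 after thallium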
HEK counter2: parental HEK flux effect, counter-screen 2; HEK293 parental, thallium flux FluoZin-2 fluorescence slope; thallium flux slope at 10 µM; shares compounds with Cl transport mod; 33% of 3,700 active; AID 1718;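 active = thallium flux slope above the same plate's solvent-control mean plus 3 SD in both duplicate wells; inconclusive = duplicate wells that disagreed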;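 note: run without ouabain in cells lacking the KCC2 cotransporter; slope of fluorescence scaled to its starting value between 10 and 20 s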
The depositor's hits bear a star; i = inactive; ? = inconclusive; / = not tested or not shown. Compounds with a hit are over-represented: about 3.7% of the library has one in this group of screens.

SMILES | PKD1 kinase inh | m-calpain inh | ROMK primary | Cl transport mod | Arbovirus inh | Mdm2 ligase inh | KCC2 secondary | KCC2 bumet counter | KCC2 sec2 | HEK counter1 | KCC2 retest ouab | HEK counter2
Cc1ccc(-c2[nH][nH]c(=O)c(=O)c2N=Nc2ccccc2)cc1 | / | -30 | 0.23 | 0.38 | / | 1 | / | / | / | / | / | /
O=C(Cn1c(=S)[nH]c2ccccc2c1=O)N1CCc2ccccc2C1 | -6 | -7 | -0.35 | -1.8 | 7 | 3 | / | / | / | / | / | /
O=C(NCc1cccs1)c1nc2c(nnn2Cc2ccc(F)cc2)c(=O)[nH]1 | -1 | -26 | / | -2.3* | -1 | 0 | 0.0062 | ? | 0.023* | 0.0069 | ? | 0.0093
Cc1ccc2c(c1)nnn2C1CCN(S(=O)(=O)c2cccc(S(=O)(=O)N(C)C)c2)CC1 | 3 | -3 | 0.11 | / | 9 | -2 | 0.0069 | 0.0057 | ? | 0.0064 | ? | 0.0095
CCN(Cc1ccccc1)C(=O)c1cc(COc2c(F)cccc2F)on1 | / | 26 | / | -4.7* | / | -10 | 0.0061 | 0.0045 | 0.031 | 0.0066 | 0.014* | ?
O=C(Cc1ccccc1)NC1CCN(S(=O)(=O)c2cccc(F)c2)CC1 | -3 | -1 | 0.034 | -0.66 | -18 | -5 | / | / | / | / | / | /
COc1ccc(OC)c(-c2c3c([nH]c(=S)c2C#N)CCCC3)c1 | 7 | -28 | / | 2.9 | 0 | 17 | / | / | / | / | / | /
C=CCNC(=O)C1CCN(c2c([N+](=O)[O-])cc(C(F)(F)F)cc2[N+](=O)[O-])CC1 | 1 | -35 | / | / | -9 | -20 | 0.011 | 0.0065 | 0.029 | 0.0077 | 0.03 | ?
COc1cc(/C=C2\NC(=S)N(C)C2=O)ccc1O | 5 | 6 | -1.2 | -1.2 | 6 | 1 | / | / | / | / | / | /
O=[N+]([O-])c1ccc(O)c(C2=NNC(c3ccccc3F)C2)c1 (stereo unspecified) | / | -5 | / | 28* | / | -28 | 0.0094 | 0.034* | 0.031 | 0.025* | 0.032* | ?
COc1ccc(N2C(=S)N=C(Nc3ccccc3)C23CCCCC3)cc1 | 4 | -13 | / | 23* | 4 | 30* | ? | 0.026* | 0.033 | 0.014* | 0.029* | 0.012*
Fc1cccc(F)c1/C=N/NC(=S)Nc1cccnc1 | -4 | -7 | 0.45 | 5.2* | -6 | 1 | 0.0063 | 0.012* | 0.028 | 0.012* | ? | 0.011
O=C(NCc1ccco1)c1ccc(F)c(S(=O)(=O)N2CCCCC2)c1 | -4 | 29 | 0.25 | 0.1 | 4 | 3 | / | / | / | / | / | /
OCCC1CN(CC(c2ccccc2)c2ccccc2)CCN1C1CCCC1 (stereo unspecified) | 6 | -24 | -1.7 | 0.71 | -21 | 5 | / | / | / | / | / | /
CC(C)(C)C1CCC(=NNC(=S)Nc2cccnc2)CC1 (stereo unspecified) | 2 | 7 | 0.019 | 6.8* | -5 | -16 | 0.0069 | 0.013* | 0.032 | 0.014* | ? | 0.013*
Cc1[nH][nH]c(=O)c1C(c1c(C)[nH][nH]c1=O)c1cn(Cc2ccccc2Cl)c2ccccc12 | -3 | -45 | -2.1 | -0.97 | -4 | -1 | / | / | / | / | / | /
CN(C)CC(O)COC(c1ccc(Cl)cc1)c1ccc(Cl)cc1 (stereo unspecified) | -7 | 14 | -1.8 | 0.085 | -31 | -6 | / | / | / | / | / | /
N#Cc1c(-c2ccccc2Cl)noc1/C=C/Nc1ccc(C(=O)O)cc1 | -6 | 30 | 1.3 | -2.4 | 23 | -11 | / | / | / | / | / | /
O=C(O)CCn1c(SCc2cccc3ccccc23)nc2ccccc21 | -7 | -36 | -0.93 | -8.7* | 2 | -6 | ? | 0.0065 | 0.022* | 0.0066 | 0.016* | 0.0097
Oc1ccc(N=Nc2ccc3c(c2)OCCO3)c2cccnc12 | 0 | 9 | 1.4 | 24* | -13 | -19 | 0.011 | 0.037* | 0.033 | 0.061* | 0.039* | 0.014*
CCOC(=O)c1sc(S(C)=O)c2c1CCc1conc1-2 (stereo unspecified) | / | 0 | / | / | / | -4 | / | / | / | / | / | /
COc1ccc(/C=C2\SC(=S)N(NC(=O)c3ccncc3)C2=O)cc1OC | -8 | -7 | -1.3 | -0.34 | -4 | -4 | / | / | / | / | / | /
Cc1nc(C(=O)NNC(=O)c2ccc(Cl)cc2)cs1 | / | -15 | 0.58 | 9.9* | / | -5 | ? | 0.025* | 0.035 | 0.012* | 0.029 | ?
CCCOc1ccc(NC(=O)C(=O)NCCCn2ccnc2)cc1 | -6 | 7 | / | 1.2 | -10 | -5 | / | / | / | / | / | /
CSc1nsc(N/N=C/c2ccc3c(c2)OCO3)c1C#N | 1 | 27 | -0.21 | 8.2* | 3 | -24 | 0.0095 | 0.0068 | 0.035 | 0.0043 | 0.02 | 0.012
SMILES | PKD1 kinase inh | m-calpain inh | ROMK primary | Cl transport mod | Arbovirus inh | Mdm2 ligase inh | KCC2 secondary | KCC2 bumet counter | KCC2 sec2 | HEK counter1 | KCC2 retest ouab | HEK counter2
CC(NC(=O)c1ccc(F)cc1)c1ccc(F)cc1 (stereo unspecified) | -9 | 15 | / | 0.024 | -1 | 3 | / | / | / | / | / | /
CCOc1ccc(NC(=O)CN(C)CC(=O)Nc2ccc(Br)cc2F)cc1OCC | -3 | -25 | 0.82 | -1.3 | -2 | -6 | / | / | / | / | / | /
Cc1ccc(S(=O)(=O)Oc2ccc(/C=C(/NC(=O)c3ccccc3)C(=O)NC(C)C(=O)O)cc2)cc1 (stereo unspecified) | -4 | -7 | / | / | 5 | -10 | / | / | / | / | / | /
C/C=C/Cn1c(SCCCc2ccccc2)nc2c1c(=O)[nH]c(=O)n2C | 1 | 11 | / | -5.1* | 2 | -11 | 0.0067 | 0.0039 | ? | 0.0054* | ? | 0.0086*
S=c1[nH]nc(Nc2cccc(Cl)c2)s1 | 4 | -1 | -0.5 | -5.8* | -4 | -4 | 0.0061 | 0.0051 | 0.02* | 0.0082 | ? | 0.012
O=C(Nc1ccc(F)cc1)C1=CC(=O)N2CCN=C2S1 | 8 | -22 | -0.59 | 0.38 | 0 | -7 | / | / | / | / | / | /
Fc1ccccc1COc1ccc(Br)cc1CNCc1ccncc1 | -11 | 57* | -2.2 | -3.3* | -18 | -6 | ? | 0.0057 | 0.034 | 0.0068 | 0.014* | 0.01
COc1cccc(CN(C)C(=O)c2cc(COc3c(F)cccc3F)on2)c1 | 4 | 26 | 0.72 | / | -2 | -9 | 0.007 | 0.0037 | 0.025* | ? | 0.014* | 0.0089
S=c1nc(-c2sccc2OCc2ccc(Cl)cc2Cl)[nH][nH]1 | 4 | 93* | 0.056 | 24* | 2 | -9 | 0.0071 | 0.087* | 0.029 | 0.023* | ? | 0.013*
CCN(CC)C(=S)NC(=O)Cc1ccccc1 | -9 | 1 | -0.19 | 0.97 | 7 | -4 | / | / | / | / | / | /
CCc1ccc(-c2nc(CS(=O)CC(=O)NCc3cccnc3)c(C)o2)cc1 (stereo unspecified) | 6 | -35 | / | 4.4* | 1 | -10 | 0.0052 | 0.0048 | ? | 0.0076 | ? | 0.011

Screening results deposited in PubChem BioAssay by several laboratories.
